Laboratory results reported in ChEMBL document CHEMBL3286287, “Identification of a new selective dopamine D4 receptor ligand” (Bioorg Med Chem, 2014).

Legend:
D(3) dopamine receptor = D(3) dopamine receptor (Homo sapiens, UniProt P35462); assay: Displacement of [3H]N-methylspiperone from human dopamine D3 receptor by PDSP assay
[1] = Selectivity ratio of Ki for human dopamine D3 receptor to Ki for rat dopamine D4 receptor
[2] = Selectivity ratio of Ki for human dopamine D2 receptor to Ki for rat dopamine D4 receptor
D(2) dopamine receptor = D(2) dopamine receptor (Homo sapiens, UniProt P14416); assay: Displacement of [3H]N-methylspiperone from human dopamine D2 receptor by PDSP assay
D(1B) dopamine receptor = D(1B) dopamine receptor (Homo sapiens, UniProt P21918); assay: Displacement of [3H]SCH23390 from human dopamine D5 receptor by PDSP assay; details: for inhibition: concentration not given here
D(1A) dopamine receptor = D(1A) dopamine receptor (Homo sapiens, UniProt P21728); assay: Displacement of [3H]SCH23390 from human dopamine D1 receptor by PDSP assay; details: for inhibition: concentration not given here
D(4) dopamine receptor = molecular target: T1, D(4) dopamine receptor (Rattus norvegicus, UniProt P30729); assay: Displacement of [3H]N-methylspiperone from rat dopamine D4 receptor by PDSP assay
T1 sequence (P30729 whole entry): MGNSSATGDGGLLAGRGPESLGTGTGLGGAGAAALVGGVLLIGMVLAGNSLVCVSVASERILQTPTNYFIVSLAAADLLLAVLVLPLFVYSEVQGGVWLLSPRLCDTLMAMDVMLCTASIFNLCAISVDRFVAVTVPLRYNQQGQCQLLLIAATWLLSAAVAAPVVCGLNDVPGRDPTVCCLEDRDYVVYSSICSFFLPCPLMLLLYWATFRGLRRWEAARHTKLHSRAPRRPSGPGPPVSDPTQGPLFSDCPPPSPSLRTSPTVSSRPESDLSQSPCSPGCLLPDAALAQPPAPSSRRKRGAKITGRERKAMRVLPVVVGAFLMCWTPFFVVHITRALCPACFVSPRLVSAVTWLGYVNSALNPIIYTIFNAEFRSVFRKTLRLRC

[3] = molecular target: 5-hydroxytryptamine receptor 2A (Rattus norvegicus, UniProt P14842); assay: Displacement of [3H]ketanserin from rat 5-HT2A receptor by PDSP assay
Method in brief: (§1)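 Ki values were determined by the NIMH Psychoactive Drug Screening Program using radioligand displacement. Compounds first went through a primary assay.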

[4] = Binding affinity to sigma-2 receptor (unknown origin) by PDSP assay; set-up: species or system Homo sapiens
[5] = molecular target: 5-hydroxytryptamine receptor 7 (Homo sapiens, UniProt P34969); assay: Displacement of [3H]LSD from human 5-HT7 receptor by PDSP assay
[6] = molecular target: Sigma non-opioid intracellular receptor 1 (Homo sapiens, UniProt Q99720); assay: Binding affinity to sigma-1 receptor (unknown origin) by PDSP assay
[7] = molecular target: T2, 5-hydroxytryptamine receptor 2C (Rattus norvegicus, UniProt P08909); assay: Displacement of [3H]mesulergine from rat 5-HT2C receptor by PDSP assay; method in brief: as §1
T2 sequence (P08909 whole entry): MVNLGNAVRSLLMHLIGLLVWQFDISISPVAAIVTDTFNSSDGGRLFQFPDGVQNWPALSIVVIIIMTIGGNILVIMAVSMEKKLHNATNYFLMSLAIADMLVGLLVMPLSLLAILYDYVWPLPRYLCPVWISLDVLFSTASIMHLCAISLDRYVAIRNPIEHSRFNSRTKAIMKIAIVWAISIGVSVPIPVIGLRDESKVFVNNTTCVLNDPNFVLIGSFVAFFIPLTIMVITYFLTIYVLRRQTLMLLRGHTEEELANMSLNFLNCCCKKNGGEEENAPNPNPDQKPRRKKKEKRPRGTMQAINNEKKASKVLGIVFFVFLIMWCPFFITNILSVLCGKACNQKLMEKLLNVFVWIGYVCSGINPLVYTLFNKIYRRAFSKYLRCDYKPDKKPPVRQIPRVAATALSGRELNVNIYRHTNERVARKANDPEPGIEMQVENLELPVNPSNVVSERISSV

D(1B) dopamine receptor, sequence (P21918 whole entry): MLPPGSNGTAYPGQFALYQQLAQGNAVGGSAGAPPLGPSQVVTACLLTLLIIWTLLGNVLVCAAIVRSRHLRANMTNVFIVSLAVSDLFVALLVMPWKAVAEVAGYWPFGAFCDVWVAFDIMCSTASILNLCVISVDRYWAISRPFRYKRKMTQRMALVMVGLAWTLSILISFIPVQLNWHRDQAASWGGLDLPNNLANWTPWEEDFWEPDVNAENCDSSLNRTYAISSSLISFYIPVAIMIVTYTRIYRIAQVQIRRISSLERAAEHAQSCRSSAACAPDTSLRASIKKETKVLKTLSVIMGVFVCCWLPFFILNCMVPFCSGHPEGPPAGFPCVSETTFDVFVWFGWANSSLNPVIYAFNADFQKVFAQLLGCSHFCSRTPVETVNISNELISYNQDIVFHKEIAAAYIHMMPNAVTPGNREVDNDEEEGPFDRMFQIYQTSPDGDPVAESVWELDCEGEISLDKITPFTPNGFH
D(2) dopamine receptor, sequence (P14416 whole entry): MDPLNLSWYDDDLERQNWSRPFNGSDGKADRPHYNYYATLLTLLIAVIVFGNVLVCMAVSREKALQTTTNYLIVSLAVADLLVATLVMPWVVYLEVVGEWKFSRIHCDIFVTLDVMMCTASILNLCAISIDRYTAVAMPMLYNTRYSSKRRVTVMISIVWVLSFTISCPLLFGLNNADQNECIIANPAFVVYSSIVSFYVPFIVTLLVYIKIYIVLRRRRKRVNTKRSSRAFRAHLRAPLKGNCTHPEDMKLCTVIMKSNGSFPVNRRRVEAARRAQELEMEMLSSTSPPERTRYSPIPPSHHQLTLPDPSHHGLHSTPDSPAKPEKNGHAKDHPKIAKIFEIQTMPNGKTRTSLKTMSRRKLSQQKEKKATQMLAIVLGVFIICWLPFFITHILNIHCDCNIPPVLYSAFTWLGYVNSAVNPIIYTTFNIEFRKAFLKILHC
D(3) dopamine receptor, sequence (P35462 whole entry): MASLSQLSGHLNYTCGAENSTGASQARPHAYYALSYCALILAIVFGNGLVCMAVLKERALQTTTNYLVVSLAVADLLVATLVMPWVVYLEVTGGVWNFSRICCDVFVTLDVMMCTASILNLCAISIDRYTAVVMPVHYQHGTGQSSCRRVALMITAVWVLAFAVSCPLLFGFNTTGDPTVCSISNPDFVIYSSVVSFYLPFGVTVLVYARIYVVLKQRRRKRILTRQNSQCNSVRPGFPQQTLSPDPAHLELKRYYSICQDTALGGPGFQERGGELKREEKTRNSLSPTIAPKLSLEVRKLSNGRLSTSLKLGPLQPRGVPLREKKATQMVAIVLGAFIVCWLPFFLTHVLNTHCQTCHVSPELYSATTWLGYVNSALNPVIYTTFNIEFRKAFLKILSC
D(1A) dopamine receptor, sequence (P21728 whole entry): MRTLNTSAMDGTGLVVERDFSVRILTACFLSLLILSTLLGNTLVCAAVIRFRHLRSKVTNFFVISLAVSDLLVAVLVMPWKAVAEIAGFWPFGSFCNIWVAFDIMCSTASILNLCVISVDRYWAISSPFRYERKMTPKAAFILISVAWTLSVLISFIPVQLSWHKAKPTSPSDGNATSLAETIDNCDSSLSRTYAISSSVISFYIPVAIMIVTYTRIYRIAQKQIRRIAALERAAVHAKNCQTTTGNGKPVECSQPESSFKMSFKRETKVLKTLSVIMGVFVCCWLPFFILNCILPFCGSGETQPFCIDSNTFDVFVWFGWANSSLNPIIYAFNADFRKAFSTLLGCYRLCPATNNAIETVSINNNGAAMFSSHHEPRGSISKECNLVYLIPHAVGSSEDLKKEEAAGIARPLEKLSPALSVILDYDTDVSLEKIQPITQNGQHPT
5-hydroxytryptamine receptor 2A, sequence (P14842 whole entry): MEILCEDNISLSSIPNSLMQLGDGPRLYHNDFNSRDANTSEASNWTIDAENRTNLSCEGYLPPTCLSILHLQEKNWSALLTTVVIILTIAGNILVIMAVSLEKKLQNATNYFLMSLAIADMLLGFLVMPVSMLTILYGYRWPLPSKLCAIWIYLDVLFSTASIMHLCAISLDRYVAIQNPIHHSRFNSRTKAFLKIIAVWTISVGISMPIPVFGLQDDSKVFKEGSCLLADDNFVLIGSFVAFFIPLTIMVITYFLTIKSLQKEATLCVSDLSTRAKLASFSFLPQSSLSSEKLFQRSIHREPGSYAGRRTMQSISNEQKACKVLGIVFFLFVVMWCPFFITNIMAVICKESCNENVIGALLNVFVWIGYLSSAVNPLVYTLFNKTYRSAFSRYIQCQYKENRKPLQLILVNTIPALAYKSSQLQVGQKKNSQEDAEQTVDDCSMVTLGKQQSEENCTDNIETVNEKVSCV
5-hydroxytryptamine receptor 7, sequence (P34969 whole entry): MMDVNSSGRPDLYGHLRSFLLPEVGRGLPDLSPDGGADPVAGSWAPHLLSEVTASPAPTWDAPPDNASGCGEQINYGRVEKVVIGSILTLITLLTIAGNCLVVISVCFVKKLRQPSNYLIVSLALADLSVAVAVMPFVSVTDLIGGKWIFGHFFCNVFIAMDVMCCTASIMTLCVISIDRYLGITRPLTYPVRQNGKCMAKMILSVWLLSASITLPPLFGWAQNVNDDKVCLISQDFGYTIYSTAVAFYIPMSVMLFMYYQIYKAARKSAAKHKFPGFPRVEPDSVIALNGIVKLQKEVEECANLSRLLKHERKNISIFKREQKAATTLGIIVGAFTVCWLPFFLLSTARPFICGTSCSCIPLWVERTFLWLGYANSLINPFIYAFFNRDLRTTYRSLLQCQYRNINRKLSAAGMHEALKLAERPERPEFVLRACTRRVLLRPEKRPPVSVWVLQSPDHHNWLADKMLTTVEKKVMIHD
Sigma non-opioid intracellular receptor 1, sequence (Q99720 whole entry): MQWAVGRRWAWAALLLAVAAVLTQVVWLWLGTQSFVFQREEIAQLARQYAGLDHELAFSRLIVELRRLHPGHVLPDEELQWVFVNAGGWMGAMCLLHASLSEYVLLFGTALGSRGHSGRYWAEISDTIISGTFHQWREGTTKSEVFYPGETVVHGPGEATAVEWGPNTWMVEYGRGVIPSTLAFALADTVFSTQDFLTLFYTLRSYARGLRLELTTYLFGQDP

Structure (SMILES)	Ki (D(3) dopamine receptor; read-out: Ki)	Ratio Ki [1]	Ratio Ki [2]	Ki (D(2) dopamine receptor)	Ki (D(1B) dopamine receptor)	Ki (D(1A) dopamine receptor; read-out: Ki)	Ki (D(4) dopamine receptor; read-out: Ki)	inhibition (D(1B) dopamine receptor)	other results
Clc1ccc(N2CCN(CCCCCc3nc4ccccc4o3)CC2)cc1	119 nM	0.5	13	3110 nM	> 10000 nM	7940 nM	240 nM		
FC(F)(F)c1ccc(OCCCN2CCN(c3ccccn3)CC2)cc1	355 nM	29.6	91	1090 nM	> 10000 nM	2340 nM	12 nM		
Clc1ccc(N2CCN(CCCc3nc4ccccc4s3)CC2)cc1	214 nM	6.9	74.9		> 10000 nM	1270 nM			
[O-][S+](CCCN1CCN(c2ccc(Cl)cc2)CC1)c1ccc(F)cc1 (centres undefined)	1340 nM	103	48.8	635 nM			13 nM	< 50%	inhibition (D(1A) dopamine receptor): < 50%
Clc1ccc(N2CCN(CCCc3cc4ccccc4o3)CC2)cc1	2290 nM	29	25.1	1980 nM		1410 nM	78.9 nM	< 50%	
Clc1ccc(N2CCN(CCCc3nc4ccccc4o3)CC2)cc1	180 nM	1.5	27.3	3960 nM	> 10000 nM	1170 nM	145 nM		
Cc1ccc(N2CCN(CCCCc3ccc(F)cc3)CC2)nc1					3260 nM	521 nM			
O=C1c2ccccc2CC1CCN1CCN(c2ccc(Cl)cc2)CC1 (centres undefined)	4530 nM	126		> 10000 nM		1700 nM	36 nM	< 50%	Ki (D(1A) dopamine receptor; read-out: pKi (converted)): 389 nM
Fc1ccc(CCCCN2CCN(c3ccc(Cl)cc3)CC2)cc1		33.5	36.4		1760 nM	589 nM			
Fc1ccc(SCCCN2CCN(c3ccccn3)CC2)cc1		28.1	32.1		3220 nM	265 nM			
O=C1c2ccc(F)cc2CC1CCN1CCN(c2ccc(Cl)cc2)CC1 (centres undefined)	2480 nM	406	253	1540 nM		641 nM	6.1 nM	< 50%	
Clc1ccc(N2CCCN(CCCc3cc4ccccc4o3)CC2)cc1	1460 nM	7.9	13.5	2510 nM	1520 nM	274 nM	185 nM		
Fc1ccc(OCCCN2CCN(c3ncccn3)CC2)cc1		185	151			259 nM		< 50%	
Cc1ccc(N2CCN(CCCOc3ccc(F)cc3)CC2)nc1	187 nM	170	951	1050 nM	2580 nM	260 nM			
Fc1ccc(SCCCN2CCN(c3ncccn3)CC2)cc1		3.2	20.1		1370 nM	495 nM			
Fc1ccc(CCCCN2CCN(c3ncccn3)CC2)cc1					3810 nM	134 nM			

Structure (SMILES)	Ki (D(3) dopamine receptor; read-out: Ki)	Ratio Ki [1]	Ratio Ki [2]	Ki (D(2) dopamine receptor)	Ki (D(1B) dopamine receptor)	Ki (D(1A) dopamine receptor; read-out: Ki)	Ki (D(4) dopamine receptor; read-out: Ki)	inhibition (D(1B) dopamine receptor)	other results
Clc1ccc(N2CCN(CCCCc3nc4ccccc4s3)CC2)cc1	31 nM	7.8	54.8			1900 nM			
Fc1ccc(OCCCN2CCC(c3ccc(Cl)cc3)CC2)cc1		73.3	4.3		867 nM	126 nM			
Clc1ccc(N2CCN(CCc3cc4ccccc4o3)CC2)cc1								< 50%	inhibition (D(1A) dopamine receptor): < 50%
Fc1ccc(SCCCN2CCN(c3ccc(Cl)cc3)CC2)cc1		48.5	24.3		2810 nM	52 nM			
Clc1ccc(N2C[C@H]3C[C@@H]2CN3CCCc2cc3ccccc3o2)cc1		0.3	> 4.2				2400 nM	< 50%	inhibition (D(1A) dopamine receptor): < 50%
Fc1ccc(OCCCN2CCN(c3ccc(Cl)cc3)CC2)cc1					2680 nM	135 nM			
c1cnc(N2CCN(CCCc3nc4ccccc4s3)CC2)nc1							3.9 nM		Ki [3]: 283 nM; Ki [4]: 162 nM; pKi [4]: 6.79; Ki [5]: 342 nM; Ki [6]: 350 nM; Ki [7]: 280 nM
Fc1ccc(CCCCN2CCN(c3ccccn3)CC2)cc1					1450 nM				
O=C(CCCN1CCN(c2ccc(Cl)cc2)CC1)c1ccc(F)cc1							17.5 nM		
Fc1ccc2c(c1)CC(CCN1CCN(c3ccc(Cl)cc3)CC1)C2 (centres undefined)	2770 nM			1420 nM		837 nM	13 nM	< 50%	
Clc1ccc(N2CCN(CCc3nc4ccccc4o3)CC2)cc1	850 nM	0.6					1410 nM	< 50%	inhibition (D(1A) dopamine receptor): < 50%
Clc1ccc(N2CCN(CCCCc3nc4ccccc4o3)CC2)cc1	33 nM	1.1					30.6 nM	< 50%	inhibition (D(1A) dopamine receptor): < 50%
Clc1ccc(N2CCN(CCCOc3ccccc3)CC2)cc1		130	79.8						Ki (D(3) dopamine receptor; read-out: pKi (converted)): 794 nM; Ki (D(4) dopamine receptor; read-out: pKi (converted)): 5.5 nM
Cc1ccc(N2CCN(CCCSc3ccc(F)cc3)CC2)nc1	170 nM	8.5	55.3	1110 nM	2160 nM	222 nM	20 nM		
c1cnc(N2CCN(CCCCc3nc4ccccc4s3)CC2)nc1							0.84 nM		
